Active and inactive are the calls of the source. The rule behind the calls is not given here.
Tests used:
[1] = Antiproliferative activity against temperature-sensitive rat lymphatic endothelial cells assessed as cell viability at 10 uM after 48 hrs by MTS assay; assay type: functional; conditions: read-out: Activity
Procedure, shortened: (§1)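 TR-LE cells kept on type I collagen-coated dishes in HuMedia-EB2/EG + 10% FBS at permissive 33 °C. Seeded at 8 × 10^3 cells/well in DMEM + 10% FBS on collagen I-coated plates. Allowed 3 h to adhere, then exposed to compounds (final 0.1–100 μM) for 48 h. Viability by MTS assay. Final DMSO ≤0.5% (v/v).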

[2] = system: Endothelial cell; test: Antiproliferative activity against temperature-sensitive rat lymphatic endothelial cells assessed as cell viability at 100 uM after 48 hrs by MTS assay; assay type: functional, cell-based; procedure, shortened: as §1
[3] = system: HeLa; test: Antiproliferative activity against human HeLa cells after 48 hrs by MTS assay; assay type: functional, cell-based
Procedure, shortened: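 HeLa cells grown in EMEM + 10% FBS at 37 °C, 5% CO2. Seeded at 3 × 10^3 cells/well in EMEM + 10% FBS, incubated 24 h, then exposed to compounds for 48 h. Viability read by MTS assay. Final DMSO ≤0.5% (v/v). IC50 from viability.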

[4] = Antiproliferative activity against temperature-sensitive rat lymphatic endothelial cells after 48 hrs by MTS assay; conditions: Endothelial cell

| IC50 [3] [nM] | SMILES | Activity [2] | other results |
| --- | --- | --- | --- |
| – | C#CC(=O)/C=C/CCCCCCCCCC/C=C/C(O)C#C (stereo unspecified) | – | viability at 10 µM [1]: 78% |
| – | C#CC(=O)/C=C/CCCCCC | inactive | – |
| – | C#CC(O)/C=C/CCCCCC (stereo unspecified) | inactive | – |
| 1.7 | CC(=O)O[C@H]1C(=O)[C@@]2(C)[C@H]([C@H](OC(=O)c3ccccc3)[C@]3(O)C[C@H](OC(=O)[C@H](O)[C@@H](NC(=O)c4ccccc4)c4ccccc4)C(C)=C1C3(C)C)[C@]1(OC(C)=O)CO[C@@H]1C[C@@H]2O [PACLITAXEL] | – | – |
| 4.3 | CC[C@]1(O)C[C@H]2CN(CCc3c([nH]c4ccccc34)[C@@](C(=O)OC)(c3cc4c(cc3OC)N(C=O)[C@H]3[C@@](O)(C(=O)OC)[C@H](OC(C)=O)[C@]5(CC)C=CCN6CC[C@]43[C@@H]65)C2)C1 [VINCRISTINE] | – | IC50 [4]: 80 nM |

From ChEMBL document CHEMBL2406939, “Structure, synthesis, and biological activity of a C-20 bisacetylenic alcohol from a marine sponge Callyspongia sp” (J Nat Prod, 2013)
